Sequences and labels used below:
B1: tRNA (parent)
chain: GUUCCGUUGGCGUAAUGGUAACGCGUCUCCCUCCUAAGGAGAAGACUGCGGGUUCGAGUCCCGUACGGAACG

Experimental findings from the RNAGym collection of RNA variant scans (doi:10.1126/science.aae0568) are described below.

Fewer inactive variants are shown than the library holds.

Variants of B1 are the subject of the series. Kind of series: yeast fitness relative to wild type (ratio to wild type); higher = fitter; tRNA-Arg(CCU), competitive growth, 37 C, YPD. In a few lines: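 Changes in genotype frequencies gave Darwinian fitness relative to wild type. Frequencies were read by 100-nucleotide paired-end sequencing of gene amplicons before and after pooled Saccharomyces cerevisiae strains, carrying tRNA-Arg(CCU) gene variants at the native locus, were competed in YPD at 37°C for 24 hours in six replicates. A genotype was kept only with ≥ 100 starting reads, and estimates < 0.5 were set to 0.5.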
GUUCCGUUGGCGUAAUGGUAGCGCGUCUCCCUACUAAGGAGAAGACUGCGGGUUCGAGUCCCGUCCGGACCG: the yeast fitness was 0.54.

With GUUCCGGUGGCGUAAUGGUAACGCGUCUCCCUCGUAAGGAGAUGACUGCGGGUUCGAGUCCCGUACGGAACG, the yeast fitness was determined as 0.661.

For the variant GUACCGUUGGCGUAAUGGUAACGCGUCUCGCUCCUAAGGAGAAGACUGCGGGUUCGAGUCCCGUAGGGAACG, the yeast fitness is no more than 0.5.

Consider GUUCCGUUGGCGUAAUGGUAACGCGUCUACCUCCUAAGGAGAAGACUGCGGGUUCGAGUCCCGUACGGAUCG, for which the yeast fitness was found to be 0.891.

For GUUCCGUUGGCGUAACGGUAACGCGUCUCCCUCCUAAGGAGAAGACUGCGGGUUCGAGUCCCGUAUGGAACG, the yeast fitness worked out at 0.891.

As to GUUCCGUUGGCGUAUUGGUGACGCGUCGCCCUUCUAAGGAGAAGACUGCGGGUUCGAGUCCCGUACGGAACG, the yeast fitness was no more than 0.5.

Take GUUCCGUUGGUGUAAUGGUAACGCGUCUCCCUCCUAAGGAGAAGAGUGCGGGUUCGAGUCCCGUACGGAACG: the yeast fitness was found to be 0.986.

Turning to GUUCCGGUGGCGUAAUGGUAACGCGUCUCCCUCCUAAGGAGAAGACUACGGGUUCGAGUCCCGUACGGAACG, the yeast fitness came out at 0.847.

On to GUUCCGUUAGCGAAAUGGUAACGCGUCUCCCUCCUAAGGAGAAGACUGCGGGUUCGAGUCCCGUACGGCACG, for which the yeast fitness was determined as 0.809.

In the case of GUUCCGUUGGCGUAAUGGUAAUGCGUCUCCCUCCUAAGGAGAUGACUGCGGGUUGGAGUCCCGUACGGAACG, the yeast fitness turned out to be 0.595.

Turning to GUUGCGUUGGCGUAAUGGUAACGCGUCUGCCUCCUAAGGAGAAGACUGCGGGUUCGAGUACCGUACCGAACG, the yeast fitness was found to be 0.564.

Turning to GUUCCGUUGGCGUAAUGGUAACGCGUCUCCCUCCUAAGGAGAAGACUGCGGGUUAGACUCCCGUACGGAACG, the yeast fitness was determined as 0.534.

Turning to GUUCCGUUGGCGUGAGGGUAACGGGCCUCCCUCCUAAGGAGAAGACGGCCGGUUCGAGUCCCGUAAGGAACG, the yeast fitness was no more than 0.5.

For GUUCCGUUGGAGUAAUGGUAAAGCGUCUGCCUCCUAAGGAGAAGACUGCGGGUUCGAGUCCCGUACGGGACG, the yeast fitness amounted to 0.576.

As to GUUCCGUUGGCGUAAUGGUAACGCGUCUCCCUACAAAGGAGAAGACUGCGGGUUCGAGUCCUGUACGGAACG, the yeast fitness came to 0.617.

For the variant GUUCCGUUGGUGUAAUGGUUACGCGUCUCCCUCCUAAGAAGAAGACUGCGGGUUCGAGUCCCAUACGGAUCG, the yeast fitness was no more than 0.5.

Regarding GUUCCGUUGGCGUAAUGGUAACGCGUCUCUCUCCUAAGAAGAAGACUGCGGGUUCGAGUGCCGUACGGAACG, the yeast fitness came out at 0.57.

Regarding GUUCCGUCGGCGUAAUGGUAACGCGUCUCCCUCCUAAGGAGAAGAGUGCGGGUUCGAGUCCCGUACAGAACG, the yeast fitness was found to be 0.674.

Take GUUCCGUUGGCGUCAUAGUAACGCGUCUCCCUCCUAAGGAGAAGACUGCGGGUUCGAGUCCCGUACGAAACG: the yeast fitness was 0.522.

For the variant GUUCCGUUGGCGUAAUGGUAACGCGCCUCCCUCCUAAGGAGAUGACUGCGGGUUCGAGUCCCAUACGGAACG, the yeast fitness turned out to be 0.658.

As for GUGCCGUUGGCGUAGUGGUAUCGCGUCUCCCUCCUAAGGAGAAGACUACGGGUUCGAGUCCCGUACGGAACG, the yeast fitness is no more than 0.5.

Turning to GUUCCGUUGGCGUAAUGGUAACGCGUCUCCCUCCUAAGGAGAAGACUGGGGGUUCGAGUCCAGUACGGAACG, the yeast fitness was determined as 0.845.

In the case of GUUCCGUUGGCGUAAUGGUAACGCGUCUCCCUCCUAAGGAGAAGACUGCGGGUUCGAGUCUCGUACGAAGCG, the yeast fitness is 0.648.

As to GUUCCGUUGGCGUAAUGGUAACGGGUCUCCUUCCUAAGGAGAAGACUGCGGGUUAGAGUCCCGUACGGAACG, the yeast fitness is no more than 0.5.

GUUCCGUUGGCGUAAUGGUAACGCGACACGCUCCUAAGGAGAAGACUGCGGGUUCGAGUCCCGUACGGAACG: the yeast fitness is 0.584.

Take GUUCCGUUGGCGUAAUGGUAACGCGUCUCCCUCCUAAGGAGAAAAGUGCGGGUUCGAGUCCCGUACGGAACG: the yeast fitness turned out to be 0.928.

In the case of GUUCCGUUGGCGUAAUGGUAACGCGUCUCCCUCCUAAGGAGAAGACAGCGGGUUCGAGUCCCGUACAGAACG, the yeast fitness was determined as 0.765.

GUUCCGUUAGCGUAAUGGUAAAGCGUCUCCCUCCUAAGGAGAAGACUGCGGGUUCGAGUCUCGUACGGAACG: the yeast fitness came to 0.622.

In the case of GUUCCGUUGCCGUAAUGGUAACGCGUCUCCGUUCUAAGGAGAAGACUGCGGGUUCGAGUCCCGUACGGAACG, the yeast fitness worked out at 0.698.

GUUCCGUUGGCGUAAUGCUAACGCGUCUCCCUCCUAAGGACACGACUGCGGGUUUGAGUCCCGUACGGAACG: the yeast fitness is no more than 0.5.

As to GUUCCGUUGGCGUAAUGGUAGCGCGUCUCCCUCCUAAGGAGAAAACUGCGGGUUCGAGUCCCGUACGGCACG, the yeast fitness was no more than 0.5.

For GCUCCGUUGGCGUAAUGGUAACGCGUCUCCCUCCUAAGGAGCAGACUGCGGGUUCGAGUCCCGUACGGAACG, the yeast fitness amounted to 0.914.

In the case of GUUCCGUUGGCGUACUCGUAACGCGUCUCCCUCCUAAGGAGAAGACUGCAGGUUCGAGUCCCGUACGGUACG, the yeast fitness was no more than 0.5.

Take GUUCCGUUGGCGUAAUGGUAACGCGUCUCCCUCCUAAGGAGAAGUCUGCGCGUUCGAGUCCCGUACGAAACG: the yeast fitness is no more than 0.5.

In the case of GUUCCGUUGGCGUAAUGGGAACGCGUCUCCCUCGUAAGGAGAAGACUGCGGGUUCGAGUCCCGUACGGCACG, the yeast fitness was found to be 0.504.

Consider GUUCCGUUGGCGUAAUGGUAACGCGUCUCUCUCCUAAGGAGGUGACUGCGGGUACGAGUCCCGUACGGAACG, for which the yeast fitness is no more than 0.5.

In the case of GUUCCGUUGGCGUAAUGGUAACGCGUCUCCCUUCUACGGAGAAGACUGCGGGUUCGAGUCCCGUACUGUACG, the yeast fitness was no more than 0.5.
